One block for each compound: values may come before it. Active and inactive are the calls of the source. The rule behind the calls is not given here.
Experiments:
[1] = target: Tyrosine-protein kinase ABL1 (Homo sapiens, UniProt P00519); assay: Inhibition of Abl 1
Procedure, shortened: (§1)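 Commercial recombinant kinases with kinase-optimised fluorescent peptide substrate at 1.5 μM and ATP at each kinase's measured Km; enzyme below 50 nM final. 11-point titration in DMSO, […] to 5 nM final. Room temperature, 1-2 h, to 20-30% substrate phosphorylation. EDTA stop, then substrate/product electrophoretic separation. IC50 from a Hill-equation fit of percent inhibition.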

[2] = target: Aurora kinase B (Homo sapiens, UniProt Q96GD4); assay: Inhibition of Aurora B; procedure, shortened: as §1
[3] = target: Cyclin-dependent kinase 1/cyclin B (Homo sapiens, UniProt P06493); assay: Inhibition of CDK1/Cyclin B; assay type: protein-complex assay
[4] = target: Cyclin-dependent kinase 2/cyclin A (Homo sapiens, UniProt P24941); assay: Inhibition of CDK2/Cyclin A; assay type: protein-complex assay
[5] = target: Tyrosine-protein kinase Fyn (Homo sapiens, UniProt P06241); assay: Inhibition of Fyn; procedure, shortened: as §1
[6] = target: Tyrosine-protein kinase HCK (Homo sapiens, UniProt P08631); assay: Inhibition of Hck; procedure, shortened: as §1
[7] = target: Tyrosine-protein kinase Lyn (Homo sapiens, UniProt P07948); assay: Inhibition of Lyn A; procedure, shortened: as §1
[8] = target: T1, Proto-oncogene tyrosine-protein kinase Src (Homo sapiens, UniProt P12931); assay: Inhibition of src kinase; procedure, shortened: as §1
[9] = target: Vascular endothelial growth factor receptor 2 (Homo sapiens, UniProt P35968); assay: Inhibition of KDR; procedure, shortened: as §1
[10] = target: Mitogen-activated protein kinase 1 (Homo sapiens, UniProt P28482); assay: Inhibition of ERK2
[11] = target: Mitogen-activated protein kinase 14 (Homo sapiens, UniProt Q16539); assay: Inhibition of p38alpha
[12] = target: MAP kinase-activated protein kinase 2 (Homo sapiens, UniProt P49137); assay: Inhibition of MK2
[13] = Inhibition of PKA
[14] = target: Protein kinase C beta type (Homo sapiens, UniProt P05771); assay: Inhibition of PKCbeta1
[15] = target: Protein kinase C alpha type (Homo sapiens, UniProt P17252); assay: Inhibition of PKCalpha; procedure, shortened: as §1
[16] = target: Casein kinase I isoform gamma-1 (Homo sapiens, UniProt Q9HCP0); assay: Inhibition of CK1gamma1
[17] = target: T2, Mitogen-activated protein kinase kinase kinase kinase 2 (Homo sapiens, UniProt Q12851); assay: Inhibition of GCK; procedure, shortened: as §1
T2 sequence (Q12851 whole entry): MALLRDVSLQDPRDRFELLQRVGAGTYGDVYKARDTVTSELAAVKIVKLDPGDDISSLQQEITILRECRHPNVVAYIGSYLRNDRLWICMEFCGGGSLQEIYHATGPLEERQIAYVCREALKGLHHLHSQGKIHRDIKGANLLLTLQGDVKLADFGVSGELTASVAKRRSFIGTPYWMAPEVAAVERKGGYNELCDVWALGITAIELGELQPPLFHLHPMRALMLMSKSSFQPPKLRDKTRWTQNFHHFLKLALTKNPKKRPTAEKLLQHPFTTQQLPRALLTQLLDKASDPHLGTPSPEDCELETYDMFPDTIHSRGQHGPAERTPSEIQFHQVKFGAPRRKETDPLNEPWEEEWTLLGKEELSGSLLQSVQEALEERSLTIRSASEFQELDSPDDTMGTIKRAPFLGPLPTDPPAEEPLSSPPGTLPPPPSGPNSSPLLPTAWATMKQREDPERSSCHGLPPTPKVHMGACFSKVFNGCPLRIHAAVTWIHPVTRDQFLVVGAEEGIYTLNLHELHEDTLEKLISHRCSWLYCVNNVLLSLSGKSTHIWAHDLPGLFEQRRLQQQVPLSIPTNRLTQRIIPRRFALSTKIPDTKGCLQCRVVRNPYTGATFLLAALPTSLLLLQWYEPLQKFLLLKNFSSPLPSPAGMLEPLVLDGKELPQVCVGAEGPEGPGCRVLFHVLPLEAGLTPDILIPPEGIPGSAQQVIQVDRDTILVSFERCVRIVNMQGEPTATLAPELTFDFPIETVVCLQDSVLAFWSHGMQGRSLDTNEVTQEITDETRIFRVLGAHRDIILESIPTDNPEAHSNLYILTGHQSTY

[18] = target: Platelet-derived growth factor receptor alpha (Homo sapiens, UniProt P16234); assay: Inhibition of PDGFRalpha; procedure, shortened: as §1
[19] = target: Ribosomal protein S6 kinase alpha-1 (Homo sapiens, UniProt Q15418); assay: Inhibition of RSK1
[20] = target: Tyrosine-protein kinase Lck (Homo sapiens) (UniProt P06239); assay: Inhibition of AMP-PNP binding to ATP binding site of LCK by saturation transfer difference spectra
Procedure, shortened: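 Lck kinase domain in 25 mM HEPES (pH 7.5), 200 mM NaCl, 10 mM MgCl2, 1 mM DTT, 5% DMSO/95% D2O; 25 °C, 600 MHz. Ligand is in large excess over protein. Protein saturated at 0.78 ppm for 3 s with 60 G4 Gaussian cascade pulses of 50 ms, 1 ms apart. STD % is peak intensity in STD spectrum over 1D 1H reference.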

[21] = target: T1, Proto-oncogene tyrosine-protein kinase Src; assay: Inhibition of AMP-PNP binding to ATP binding site of human SRC by saturation transfer difference spectra
[22] = target: T1, Proto-oncogene tyrosine-protein kinase Src; assay: Inhibition of staurosporine binding to ATP binding site of human SRC by saturation transfer difference spectra
Procedure, shortened: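 Human Src kinase domain (T250-L536, Sf21 insect-cell expressed, His6-tagged, Ni-NTA then gel filtration). NMR buffer 20 mM HEPES (pH 7.5), 200 mM NaCl, 5 mM MgCl2, 2 mM DTT, 2% DMSO/98% D2O; 25 °C, 600 MHz. Saturation at 0.78 ppm for 3 s (60 × 50 ms G4 pulses). STD % is STD over 1D reference intensity.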

[23] = target: Tyrosine-protein kinase Lck (Homo sapiens) (UniProt P06239); assay: Binding affinity to LCK assessed as reduction of compound relaxation intensity ratio at 100 uM by NMR method
Procedure, shortened: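 Lck kinase domain in 25 mM HEPES (pH 7.5), 200 mM NaCl, 10 mM MgCl2, 1 mM DTT, 5% DMSO/95% D2O; 25 °C, 600 MHz cryoprobe. T1ρ spectra at 10 and 200 ms spin-lock, 128 scans each. Ratio is the 200 ms over 10 ms resonance intensity, compared between spin-labelled probe and its reduced form.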

[24] = target: T1, Proto-oncogene tyrosine-protein kinase Src; assay: Inhibition of src kinase by functional activity assay of the Src kinase domain

Sequence of Tyrosine-protein kinase Lck (Homo sapiens) (P06239 2-509 limits assumed): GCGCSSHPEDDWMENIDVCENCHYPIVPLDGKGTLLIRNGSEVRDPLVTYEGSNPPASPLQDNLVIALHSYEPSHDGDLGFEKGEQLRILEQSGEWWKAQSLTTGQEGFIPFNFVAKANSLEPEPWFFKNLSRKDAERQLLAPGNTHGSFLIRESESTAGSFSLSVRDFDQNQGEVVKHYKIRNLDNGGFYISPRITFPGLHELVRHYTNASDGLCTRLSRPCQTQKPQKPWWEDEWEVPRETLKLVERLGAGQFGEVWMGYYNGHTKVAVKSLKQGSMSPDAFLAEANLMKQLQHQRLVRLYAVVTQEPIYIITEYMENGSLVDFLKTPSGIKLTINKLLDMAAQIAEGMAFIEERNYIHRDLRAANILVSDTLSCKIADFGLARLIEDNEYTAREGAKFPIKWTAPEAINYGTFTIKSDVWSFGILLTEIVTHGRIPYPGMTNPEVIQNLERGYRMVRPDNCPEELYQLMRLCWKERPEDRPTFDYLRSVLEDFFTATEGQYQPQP
T1 sequence (P12931 2-536 limits assumed): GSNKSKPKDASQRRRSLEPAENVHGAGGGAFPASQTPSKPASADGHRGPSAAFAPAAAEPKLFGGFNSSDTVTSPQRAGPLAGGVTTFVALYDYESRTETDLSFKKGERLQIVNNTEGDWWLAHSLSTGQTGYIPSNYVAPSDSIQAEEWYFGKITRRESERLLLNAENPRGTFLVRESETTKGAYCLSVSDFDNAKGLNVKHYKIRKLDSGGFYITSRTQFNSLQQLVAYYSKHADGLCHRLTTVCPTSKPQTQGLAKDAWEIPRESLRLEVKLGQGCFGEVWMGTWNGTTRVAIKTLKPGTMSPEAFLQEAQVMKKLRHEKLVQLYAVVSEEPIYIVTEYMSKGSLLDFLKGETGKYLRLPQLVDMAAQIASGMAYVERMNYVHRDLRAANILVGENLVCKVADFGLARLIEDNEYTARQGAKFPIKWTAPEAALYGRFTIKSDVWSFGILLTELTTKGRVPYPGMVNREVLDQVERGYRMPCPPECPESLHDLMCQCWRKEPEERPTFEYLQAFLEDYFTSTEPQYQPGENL
Sequence of Tyrosine-protein kinase HCK (P08631 whole entry): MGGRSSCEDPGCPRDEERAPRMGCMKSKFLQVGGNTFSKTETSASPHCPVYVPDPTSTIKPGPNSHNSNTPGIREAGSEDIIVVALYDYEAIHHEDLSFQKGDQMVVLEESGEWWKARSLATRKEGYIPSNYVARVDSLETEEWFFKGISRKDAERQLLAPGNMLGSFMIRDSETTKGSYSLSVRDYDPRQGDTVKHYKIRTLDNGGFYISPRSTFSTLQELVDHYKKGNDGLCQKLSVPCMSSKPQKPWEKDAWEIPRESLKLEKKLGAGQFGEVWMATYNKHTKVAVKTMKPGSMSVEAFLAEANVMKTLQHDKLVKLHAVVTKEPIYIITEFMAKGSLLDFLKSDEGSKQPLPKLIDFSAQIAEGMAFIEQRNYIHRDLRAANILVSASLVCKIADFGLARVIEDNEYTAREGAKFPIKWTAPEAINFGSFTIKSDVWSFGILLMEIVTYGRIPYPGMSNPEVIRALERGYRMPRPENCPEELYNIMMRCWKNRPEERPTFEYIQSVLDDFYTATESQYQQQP
Sequence of Ribosomal protein S6 kinase alpha-1 (Q15418 whole entry): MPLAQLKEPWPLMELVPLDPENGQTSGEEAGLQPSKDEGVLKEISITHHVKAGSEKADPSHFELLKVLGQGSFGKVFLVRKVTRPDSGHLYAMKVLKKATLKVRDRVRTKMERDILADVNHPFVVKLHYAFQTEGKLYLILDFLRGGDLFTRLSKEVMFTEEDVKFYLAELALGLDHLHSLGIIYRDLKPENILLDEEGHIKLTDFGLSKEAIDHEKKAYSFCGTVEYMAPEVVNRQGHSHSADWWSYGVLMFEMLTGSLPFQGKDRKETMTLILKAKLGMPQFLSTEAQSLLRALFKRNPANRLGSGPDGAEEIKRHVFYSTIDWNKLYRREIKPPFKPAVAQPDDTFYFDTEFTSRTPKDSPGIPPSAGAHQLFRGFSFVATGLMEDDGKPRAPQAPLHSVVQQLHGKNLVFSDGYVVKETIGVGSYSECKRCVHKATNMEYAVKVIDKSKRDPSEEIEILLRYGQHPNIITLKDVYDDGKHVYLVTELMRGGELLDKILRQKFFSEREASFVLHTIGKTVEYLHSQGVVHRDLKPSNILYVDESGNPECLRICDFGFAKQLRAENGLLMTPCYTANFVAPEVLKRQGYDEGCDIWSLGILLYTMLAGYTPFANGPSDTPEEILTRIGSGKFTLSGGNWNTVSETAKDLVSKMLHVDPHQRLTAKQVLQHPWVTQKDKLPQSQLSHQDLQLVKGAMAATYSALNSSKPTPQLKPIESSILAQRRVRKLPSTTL
Sequence of Protein kinase C beta type (P05771 whole entry): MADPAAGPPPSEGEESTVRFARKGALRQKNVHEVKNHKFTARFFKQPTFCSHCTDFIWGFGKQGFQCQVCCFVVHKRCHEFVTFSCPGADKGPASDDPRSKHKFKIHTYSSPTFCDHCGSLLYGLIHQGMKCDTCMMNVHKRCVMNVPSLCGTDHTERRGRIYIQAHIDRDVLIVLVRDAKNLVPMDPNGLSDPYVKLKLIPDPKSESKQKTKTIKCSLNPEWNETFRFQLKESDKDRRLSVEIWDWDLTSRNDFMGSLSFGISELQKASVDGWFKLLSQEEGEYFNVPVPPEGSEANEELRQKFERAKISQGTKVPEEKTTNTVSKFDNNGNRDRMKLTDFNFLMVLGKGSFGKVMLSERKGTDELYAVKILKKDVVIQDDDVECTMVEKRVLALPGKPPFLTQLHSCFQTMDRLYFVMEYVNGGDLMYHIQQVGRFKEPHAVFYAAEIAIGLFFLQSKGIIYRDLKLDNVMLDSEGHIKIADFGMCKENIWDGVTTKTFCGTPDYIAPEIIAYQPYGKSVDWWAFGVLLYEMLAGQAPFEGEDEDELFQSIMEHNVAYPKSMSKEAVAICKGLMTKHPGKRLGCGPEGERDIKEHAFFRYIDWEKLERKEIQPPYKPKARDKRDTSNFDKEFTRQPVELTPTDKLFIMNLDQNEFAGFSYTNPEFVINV
Sequence of Tyrosine-protein kinase ABL1 (P00519 whole entry): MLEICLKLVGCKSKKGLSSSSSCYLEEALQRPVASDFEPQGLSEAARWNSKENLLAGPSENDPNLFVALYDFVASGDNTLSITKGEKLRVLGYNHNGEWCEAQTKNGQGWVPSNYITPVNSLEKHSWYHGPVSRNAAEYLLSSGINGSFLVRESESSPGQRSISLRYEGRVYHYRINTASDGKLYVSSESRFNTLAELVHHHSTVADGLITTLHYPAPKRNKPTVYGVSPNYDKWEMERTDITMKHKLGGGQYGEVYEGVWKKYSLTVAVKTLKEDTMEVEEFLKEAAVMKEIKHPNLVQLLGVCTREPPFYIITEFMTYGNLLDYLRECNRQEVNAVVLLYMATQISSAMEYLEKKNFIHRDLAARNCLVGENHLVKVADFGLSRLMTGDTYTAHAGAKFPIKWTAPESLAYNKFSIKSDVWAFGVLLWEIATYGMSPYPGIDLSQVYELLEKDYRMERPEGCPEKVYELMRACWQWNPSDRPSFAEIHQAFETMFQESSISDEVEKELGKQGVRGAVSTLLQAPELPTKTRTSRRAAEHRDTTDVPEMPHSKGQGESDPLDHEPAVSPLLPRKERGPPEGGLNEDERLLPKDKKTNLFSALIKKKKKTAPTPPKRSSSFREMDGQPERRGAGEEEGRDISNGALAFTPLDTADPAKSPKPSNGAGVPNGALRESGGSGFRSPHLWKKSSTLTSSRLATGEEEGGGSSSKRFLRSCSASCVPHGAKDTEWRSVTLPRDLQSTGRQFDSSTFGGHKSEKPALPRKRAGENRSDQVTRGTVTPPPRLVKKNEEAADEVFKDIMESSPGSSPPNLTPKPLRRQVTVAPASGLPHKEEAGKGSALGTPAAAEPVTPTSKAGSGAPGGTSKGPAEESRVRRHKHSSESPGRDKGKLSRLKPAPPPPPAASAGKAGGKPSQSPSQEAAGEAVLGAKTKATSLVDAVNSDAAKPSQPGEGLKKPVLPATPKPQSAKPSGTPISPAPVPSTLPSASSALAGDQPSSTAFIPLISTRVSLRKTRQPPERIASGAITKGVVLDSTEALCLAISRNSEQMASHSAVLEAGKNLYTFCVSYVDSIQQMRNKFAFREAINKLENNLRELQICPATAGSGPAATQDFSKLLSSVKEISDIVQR
Sequence of Tyrosine-protein kinase Lyn (P07948 whole entry): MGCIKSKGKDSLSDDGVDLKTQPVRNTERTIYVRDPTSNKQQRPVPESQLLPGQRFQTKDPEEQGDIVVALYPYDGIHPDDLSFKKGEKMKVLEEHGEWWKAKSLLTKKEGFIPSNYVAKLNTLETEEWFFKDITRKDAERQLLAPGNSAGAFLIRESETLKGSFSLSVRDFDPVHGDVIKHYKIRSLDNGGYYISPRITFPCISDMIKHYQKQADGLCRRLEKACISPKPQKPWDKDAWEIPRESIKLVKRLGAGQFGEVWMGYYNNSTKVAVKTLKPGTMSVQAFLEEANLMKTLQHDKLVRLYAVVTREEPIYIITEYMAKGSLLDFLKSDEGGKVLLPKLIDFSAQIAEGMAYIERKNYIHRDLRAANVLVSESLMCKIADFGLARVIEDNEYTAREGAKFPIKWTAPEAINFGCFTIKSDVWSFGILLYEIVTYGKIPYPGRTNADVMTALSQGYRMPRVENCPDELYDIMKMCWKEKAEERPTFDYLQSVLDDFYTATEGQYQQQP
Sequence of Casein kinase I isoform gamma-1 (Q9HCP0 whole entry, canonical isoform): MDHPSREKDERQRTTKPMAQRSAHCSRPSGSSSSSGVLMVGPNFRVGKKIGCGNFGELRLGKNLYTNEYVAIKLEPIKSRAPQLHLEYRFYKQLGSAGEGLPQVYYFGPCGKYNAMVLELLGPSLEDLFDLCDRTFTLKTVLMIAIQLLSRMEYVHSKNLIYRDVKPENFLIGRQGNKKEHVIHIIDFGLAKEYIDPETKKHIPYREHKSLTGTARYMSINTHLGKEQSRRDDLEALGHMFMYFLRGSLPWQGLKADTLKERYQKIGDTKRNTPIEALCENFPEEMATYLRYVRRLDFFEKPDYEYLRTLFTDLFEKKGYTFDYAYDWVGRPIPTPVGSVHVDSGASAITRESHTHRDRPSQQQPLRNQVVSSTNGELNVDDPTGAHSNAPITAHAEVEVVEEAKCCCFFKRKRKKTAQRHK

SMILES: CC1(C)CC(NC(=O)c2cccc(-c3cc4nccc(Nc5cccc(O)c5)n4n3)c2)CC(C)(C)N1[O]
IC50 [1]: 5 nM | IC50 [2]: 2900 nM | IC50 [3]: > 50000 nM | IC50 [4]: > 50000 nM | IC50 [5]: 5 nM | IC50 [6]: 16 nM | IC50 [7]: 7 nM | IC50 [8]: 5 nM | IC50 [9]: 3.3 nM | IC50 [10]: > 50000 nM | IC50 [11]: > 50000 nM | IC50 [12]: > 50000 nM | IC50 [13]: > 50000 nM | IC50 [14]: > 60000 nM | IC50 [15]: 1300 nM | IC50 [16]: > 50000 nM | IC50 [17]: 24 nM | IC50 [18]: 38 nM | IC50 [19]: > 50000 nM | Activity [20]: Active | Activity [21]: Active

IC50 [8]: > 20000 nM | Activity [20]: Active | Activity [21]: inactive | Activity [22]: inactive | Activity [23]: Active | IC50 [24]: 40000 nM
SMILES: O=C(Cc1ccc(-c2ccc(OCCN3CCOCC3)cc2)cn1)NCc1ccccc1 [TIRBANIBULIN]

Activity [20]: Active | Activity [22]: inactive | Activity [23]: Active
SMILES: O=C(O)c1ccccc1Nc1ccccc1

From ChEMBL document CHEMBL1156806, “Novel synthesis and structural characterization of a high-affinity paramagnetic kinase probe for the identification of non-ATP site binders by nuclear magnetic resonance” (J Med Chem, 2010)
